Data as given in ChEMBL document CHEMBL5705897, “Characterization of WZ4003 and HTH-01-015 as selective inhibitors of the LKB1-tumour-suppressor-activated NUAK kinases” (Biochem J, 2014).
Active and inactive are the calls of the source. The calls are words filed in the database; no cut-off is given here.

Legend:
[1] = target: Ribosomal protein S6 kinase alpha-1 (Homo sapiens) (UniProt Q15418); experiment: Inhibition of recombinant human N-terminal His6-tagged RSK1 (1 to 735 residues) expressed in baculovirus infected Sf21 cells assessed as remaining activity at 1 uM using KKLNRTLSVA as substrate incubated for 30 mins in presence of [gamma-33P]ATP by filter binding method relative to control
Summary of the method: (§1)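 Screened at the International Centre for Protein Kinase Profiling against a 140-kinase panel, with inhibitor at 0.1 or 1 μM; activity expressed as percentage of DMSO control reactions, mean of triplicate reactions.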

[2] = target: Protein kinase C alpha type (Homo sapiens) (UniProt P17252); experiment: Inhibition of recombinant human N-terminal His6-tagged PKCalpha (1 to 672 residues) expressed in baculovirus infected Sf21 cells assessed as remaining activity at 1 uM using Histone H1 as substrate incubated for 30 mins in presence of [gamma-33P]ATP by filter binding method relative to control; summary of the method: as §1
[3] = target: Serine/threonine-protein kinase D1 (Homo sapiens) (UniProt Q15139); experiment: Inhibition of recombinant human N-terminal His6-tagged PKD1 (2 to 912 residues) expressed in baculovirus infected Sf21 cells assessed as remaining activity at 1 uM using KKLNRTLSVA as substrate incubated for 30 mins in presence of [gamma-33P]ATP by filter binding method relative to control; summary of the method: as §1
[4] = target: MAP kinase-interacting serine/threonine-protein kinase 2 (Homo sapiens) (UniProt Q9HBH9); experiment: Inhibition of recombinant human N-terminal GST/C-terminal His6-tagged MNK2alpha (2 to 465 residues) expressed in Escherichia coli assessed as remaining activity at 1 uM using eIF4E as substrate incubated for 30 mins in presence of [gamma-33P]ATP by filter binding method relative to control; summary of the method: as §1
[5] = target: Calcium/calmodulin-dependent protein kinase type 1 (Homo sapiens) (UniProt Q14012); experiment: Inhibition of recombinant human N-terminal GST-tagged CAMK1alpha (2 to 369 residues) expressed in Escherichia coli assessed as remaining activity at 1 uM using YLRRRLSDSNF as substrate incubated for 30 mins in presence of [gamma-33P]ATP by filter binding method relative to control; summary of the method: as §1
[6] = target: Serine/threonine-protein kinase Chk1 (Homo sapiens) (UniProt O14757); experiment: (§2) Inhibition of recombinant human N-terminal GST-tagged CHK1 (1 to 476 residues) expressed in baculovirus infected Sf21 cells assessed as remaining activity at 1 uM using CHKtide as substrate incubated for 30 mins in presence of [gamma-33P]ATP by filter binding method relative to control; summary of the method: as §1
[7] = target: Serine/threonine-protein kinase TBK1 (Homo sapiens) (UniProt Q9UHD2); experiment: as §2, with “TBK1” for “CHK1”, “729” for “476”, “KKKKERLLDDRHDSGLDSMKDEE” for “CHKtide”; summary of the method: as §1
[8] = target: Mitogen-activated protein kinase kinase kinase kinase 2 (Homo sapiens) (UniProt Q12851); experiment: Inhibition of recombinant human N-terminal His6-tagged GCK (2 to 812 residues) expressed in baculovirus infected Sf21 cells assessed as remaining activity at 1 uM using MBP as substrate incubated for 30 mins in presence of [gamma-33P]ATP by filter binding method relative to control; summary of the method: as §1
[9] = target: Mitogen-activated protein kinase kinase kinase 11 (Homo sapiens) (UniProt Q16584); experiment: Inhibition of recombinant human N-terminal GST-tagged MLK3 (96 to 386 residues) expressed in baculovirus infected Sf21 cells assessed as remaining activity at 1 uM using MBP as substrate incubated for 30 mins in presence of [gamma-33P]ATP by filter binding method relative to control; summary of the method: as §1
[10] = target: Platelet-derived growth factor receptor alpha (Homo sapiens) (UniProt P16234); experiment: Inhibition of recombinant human PDGFRalpha (551 to 10589 residues) expressed in baculovirus infected Sf21 cells assessed as remaining activity at 1 uM using KKKKEEIYFFFG as substrate incubated for 30 mins in presence of [gamma-33P]ATP by filter binding method relative to control; summary of the method: as §1
[11] = target: T1, NUAK family SNF1-like kinase 1 (Homo sapiens) (UniProt O60285); experiment: Inhibition of NUAK1 (unknown origin) expressed in HEK293 cells assessed as reduction in MYPT1 phosphorylation at Ser445 residue at 30 uM incubated for 16 hrs by immunoblot analysis; assay type: cell-based
T1 sequence (whole entry): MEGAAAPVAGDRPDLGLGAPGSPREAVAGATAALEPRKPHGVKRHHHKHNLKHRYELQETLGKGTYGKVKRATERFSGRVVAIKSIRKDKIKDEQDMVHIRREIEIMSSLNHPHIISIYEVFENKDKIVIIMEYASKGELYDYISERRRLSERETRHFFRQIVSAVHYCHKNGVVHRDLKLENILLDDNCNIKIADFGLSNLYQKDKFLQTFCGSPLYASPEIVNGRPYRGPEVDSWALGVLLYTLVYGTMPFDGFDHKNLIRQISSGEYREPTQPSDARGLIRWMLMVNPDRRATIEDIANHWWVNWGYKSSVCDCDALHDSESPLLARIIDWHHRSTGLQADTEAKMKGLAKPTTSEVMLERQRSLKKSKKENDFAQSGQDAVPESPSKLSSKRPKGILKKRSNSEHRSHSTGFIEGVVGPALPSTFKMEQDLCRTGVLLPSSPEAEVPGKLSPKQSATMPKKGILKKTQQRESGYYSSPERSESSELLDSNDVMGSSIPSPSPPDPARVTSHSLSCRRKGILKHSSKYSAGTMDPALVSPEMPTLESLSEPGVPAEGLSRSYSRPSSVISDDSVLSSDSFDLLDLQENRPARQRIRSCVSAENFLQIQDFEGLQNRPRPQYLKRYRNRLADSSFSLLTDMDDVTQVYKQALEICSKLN
Summary of the method: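 HEK-293 Flp/In T-Rex cells stably expressing HA–NUAK1 or HA–NUAK1[A195T] (doxycycline 0.1 μg/ml, 16–24 h to induce) treated with inhibitor 16 h, then detached in EDTA-PBS dissociation buffer containing the same inhibitor concentration, tapped and spun 70 g 3 min; lysed, endogenous MYPT1 immunoprecipitated from 0.5 mg lysate and immunoblotted for p-Ser445 and total MYPT1; three separate experiments.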

MEF = experiment: Inhibition of cell migration in NUAK1+/+ MEF cells at 10 uM pre incubated for 1 hr followed by overnight incubation and measured after 15 to 20 hrs by microscopic based wound healing assay; assay type: functional; details: Mus musculus
Summary of the method: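 Wound healing: equal MEF numbers loaded into both chambers of inserts with a 500 μm gap, inhibitor (10 μM) added 1 h before; after overnight at 37 °C, 5% CO2 insert removed and gap closure filmed by time-lapse microscopy every 2 min over 15–20 h; triplicate.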

U2OS = experiment: Inhibition of cell invasion in human U2OS cells at 10 uM incubated for 16 hrs by matrigel based transwell assay; assay type: functional
Summary of the method: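 Growth-factor-reduced Matrigel Transwell invasion: U2OS cells serum-deprived 2 h, detached, 2.5×10^5 cells in DMEM/1% BSA added to upper chambers in triplicate, DMEM/10% FBS as chemoattractant below; 16 h at 37 °C, 5% CO2 with or without 10 μM inhibitor in both compartments; cells on lower filter face fixed, stained, imaged ×10 and counted; mean ± S.D.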

Mitogen-activated protein kinase kinase kinase kinase 2 (Homo sapiens), sequence (Q12851 whole entry, the tested form may be a part): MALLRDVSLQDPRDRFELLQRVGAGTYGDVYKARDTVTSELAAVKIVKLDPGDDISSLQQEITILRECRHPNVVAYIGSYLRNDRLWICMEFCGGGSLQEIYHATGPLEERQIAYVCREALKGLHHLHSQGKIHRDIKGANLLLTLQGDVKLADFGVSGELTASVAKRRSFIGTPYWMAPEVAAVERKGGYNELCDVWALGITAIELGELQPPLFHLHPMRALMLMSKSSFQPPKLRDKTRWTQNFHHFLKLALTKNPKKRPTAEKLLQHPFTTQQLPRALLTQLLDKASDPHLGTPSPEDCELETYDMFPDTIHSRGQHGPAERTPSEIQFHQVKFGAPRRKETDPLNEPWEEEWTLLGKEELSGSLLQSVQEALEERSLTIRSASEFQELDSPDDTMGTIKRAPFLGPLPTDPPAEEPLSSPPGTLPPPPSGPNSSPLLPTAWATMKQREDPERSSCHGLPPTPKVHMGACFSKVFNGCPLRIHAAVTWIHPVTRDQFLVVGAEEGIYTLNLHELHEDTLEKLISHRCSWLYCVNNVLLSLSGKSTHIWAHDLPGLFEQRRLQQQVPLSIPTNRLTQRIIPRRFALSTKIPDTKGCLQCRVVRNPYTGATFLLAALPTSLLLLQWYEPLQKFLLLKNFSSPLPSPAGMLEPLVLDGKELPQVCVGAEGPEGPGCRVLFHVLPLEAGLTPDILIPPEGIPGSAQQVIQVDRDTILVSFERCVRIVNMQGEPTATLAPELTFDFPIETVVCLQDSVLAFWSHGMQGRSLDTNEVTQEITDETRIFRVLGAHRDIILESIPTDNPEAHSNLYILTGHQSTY
Platelet-derived growth factor receptor alpha (Homo sapiens), sequence (P16234 whole entry, the tested form may be a part): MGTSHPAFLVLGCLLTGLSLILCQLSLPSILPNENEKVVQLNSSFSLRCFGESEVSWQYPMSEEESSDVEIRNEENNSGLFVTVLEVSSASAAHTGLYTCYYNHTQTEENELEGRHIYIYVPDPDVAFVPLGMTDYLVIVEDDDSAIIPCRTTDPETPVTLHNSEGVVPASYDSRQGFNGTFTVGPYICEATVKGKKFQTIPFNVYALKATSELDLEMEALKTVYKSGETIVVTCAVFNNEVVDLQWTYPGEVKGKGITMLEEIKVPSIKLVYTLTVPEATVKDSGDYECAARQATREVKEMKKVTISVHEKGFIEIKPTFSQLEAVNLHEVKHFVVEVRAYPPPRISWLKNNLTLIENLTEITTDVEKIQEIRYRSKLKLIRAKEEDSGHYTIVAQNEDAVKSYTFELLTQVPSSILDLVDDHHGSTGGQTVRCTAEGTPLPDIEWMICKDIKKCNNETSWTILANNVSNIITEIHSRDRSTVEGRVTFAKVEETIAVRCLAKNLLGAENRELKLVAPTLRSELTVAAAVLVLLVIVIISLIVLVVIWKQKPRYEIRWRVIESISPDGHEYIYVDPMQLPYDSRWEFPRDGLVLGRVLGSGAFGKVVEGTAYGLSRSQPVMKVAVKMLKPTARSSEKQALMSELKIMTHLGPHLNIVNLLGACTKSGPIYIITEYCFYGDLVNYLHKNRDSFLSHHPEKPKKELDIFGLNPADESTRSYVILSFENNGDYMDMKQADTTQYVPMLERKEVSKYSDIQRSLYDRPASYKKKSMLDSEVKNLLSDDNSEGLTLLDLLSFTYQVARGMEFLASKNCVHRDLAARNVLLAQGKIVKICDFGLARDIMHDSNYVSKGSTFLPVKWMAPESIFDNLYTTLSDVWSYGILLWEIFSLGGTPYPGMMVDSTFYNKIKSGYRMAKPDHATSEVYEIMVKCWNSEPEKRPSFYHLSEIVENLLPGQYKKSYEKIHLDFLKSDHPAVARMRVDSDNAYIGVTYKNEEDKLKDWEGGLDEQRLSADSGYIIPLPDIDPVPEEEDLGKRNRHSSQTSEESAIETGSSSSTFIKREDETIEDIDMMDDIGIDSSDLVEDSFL
Serine/threonine-protein kinase D1 (Homo sapiens), sequence (Q15139 whole entry, the tested form may be a part): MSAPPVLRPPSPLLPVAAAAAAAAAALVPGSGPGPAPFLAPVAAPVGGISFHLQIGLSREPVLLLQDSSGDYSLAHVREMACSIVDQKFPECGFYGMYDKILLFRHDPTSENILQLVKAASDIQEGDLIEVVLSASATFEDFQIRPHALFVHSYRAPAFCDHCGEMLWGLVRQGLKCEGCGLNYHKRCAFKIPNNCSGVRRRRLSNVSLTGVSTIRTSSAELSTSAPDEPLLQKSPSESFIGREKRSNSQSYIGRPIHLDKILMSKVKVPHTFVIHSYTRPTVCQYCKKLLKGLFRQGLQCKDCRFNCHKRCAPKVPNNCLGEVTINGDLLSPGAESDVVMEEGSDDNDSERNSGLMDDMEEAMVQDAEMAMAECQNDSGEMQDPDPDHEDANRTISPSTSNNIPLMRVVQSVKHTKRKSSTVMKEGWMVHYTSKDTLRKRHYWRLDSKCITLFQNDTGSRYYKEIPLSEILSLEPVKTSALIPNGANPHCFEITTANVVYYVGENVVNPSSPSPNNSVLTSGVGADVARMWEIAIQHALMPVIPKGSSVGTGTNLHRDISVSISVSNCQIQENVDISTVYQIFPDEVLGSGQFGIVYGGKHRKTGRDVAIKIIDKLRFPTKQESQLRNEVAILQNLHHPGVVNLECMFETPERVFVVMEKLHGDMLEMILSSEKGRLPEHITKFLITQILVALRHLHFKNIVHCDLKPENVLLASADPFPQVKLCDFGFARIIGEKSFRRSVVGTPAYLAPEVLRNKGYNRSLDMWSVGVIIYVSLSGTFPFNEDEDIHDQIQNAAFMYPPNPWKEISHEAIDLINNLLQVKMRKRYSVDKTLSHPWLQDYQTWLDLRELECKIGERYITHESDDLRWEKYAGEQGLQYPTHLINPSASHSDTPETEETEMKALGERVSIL
Mitogen-activated protein kinase kinase kinase 11 (Homo sapiens), sequence (Q16584 whole entry, looked up, the tested form may be a part): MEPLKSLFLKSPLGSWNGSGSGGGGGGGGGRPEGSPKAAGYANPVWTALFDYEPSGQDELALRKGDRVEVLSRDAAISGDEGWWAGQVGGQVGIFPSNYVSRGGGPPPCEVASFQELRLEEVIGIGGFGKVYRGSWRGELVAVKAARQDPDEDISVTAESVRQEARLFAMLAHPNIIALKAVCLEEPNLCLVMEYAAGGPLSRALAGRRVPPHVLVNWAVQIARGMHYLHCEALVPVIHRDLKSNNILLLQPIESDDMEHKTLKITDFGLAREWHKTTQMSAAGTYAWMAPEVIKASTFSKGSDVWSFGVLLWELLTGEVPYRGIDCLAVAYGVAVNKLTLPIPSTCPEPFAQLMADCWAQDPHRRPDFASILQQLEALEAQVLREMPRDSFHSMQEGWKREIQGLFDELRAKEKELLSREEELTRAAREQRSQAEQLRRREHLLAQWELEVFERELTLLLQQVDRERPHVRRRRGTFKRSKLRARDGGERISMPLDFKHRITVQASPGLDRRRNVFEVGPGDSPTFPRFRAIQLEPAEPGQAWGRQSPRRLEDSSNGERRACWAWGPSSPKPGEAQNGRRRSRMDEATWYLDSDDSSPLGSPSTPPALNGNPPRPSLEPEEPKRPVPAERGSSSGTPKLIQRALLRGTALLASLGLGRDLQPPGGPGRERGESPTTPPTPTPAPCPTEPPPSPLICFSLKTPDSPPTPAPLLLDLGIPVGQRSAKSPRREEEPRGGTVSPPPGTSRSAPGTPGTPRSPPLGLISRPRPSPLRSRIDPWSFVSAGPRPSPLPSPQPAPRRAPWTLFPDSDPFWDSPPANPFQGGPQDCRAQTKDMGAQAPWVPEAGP
Serine/threonine-protein kinase TBK1 (Homo sapiens), sequence (Q9UHD2 whole entry, the tested form may be a part): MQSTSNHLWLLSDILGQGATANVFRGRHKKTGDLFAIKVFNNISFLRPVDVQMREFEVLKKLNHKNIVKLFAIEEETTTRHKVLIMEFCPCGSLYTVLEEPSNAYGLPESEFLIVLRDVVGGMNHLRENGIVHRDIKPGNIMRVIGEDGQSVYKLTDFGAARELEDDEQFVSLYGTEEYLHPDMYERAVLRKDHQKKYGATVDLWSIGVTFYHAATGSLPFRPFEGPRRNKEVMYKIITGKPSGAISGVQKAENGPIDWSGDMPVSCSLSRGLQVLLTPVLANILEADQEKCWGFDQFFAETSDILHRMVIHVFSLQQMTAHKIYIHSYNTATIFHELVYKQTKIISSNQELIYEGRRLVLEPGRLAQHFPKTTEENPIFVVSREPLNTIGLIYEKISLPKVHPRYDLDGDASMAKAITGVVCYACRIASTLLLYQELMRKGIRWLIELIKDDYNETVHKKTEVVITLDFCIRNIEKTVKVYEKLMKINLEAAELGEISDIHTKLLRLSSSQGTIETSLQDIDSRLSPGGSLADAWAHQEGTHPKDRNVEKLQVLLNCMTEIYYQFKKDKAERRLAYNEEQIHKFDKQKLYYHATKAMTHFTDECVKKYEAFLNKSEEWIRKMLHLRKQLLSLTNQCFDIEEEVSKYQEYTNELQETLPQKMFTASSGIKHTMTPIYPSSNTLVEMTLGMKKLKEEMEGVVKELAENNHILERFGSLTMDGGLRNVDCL

CCC(=O)Nc1cccc(Oc2nc(Nc3ccc(N4CCN(C)CC4)cc3OC)ncc2Cl)c1
Activity [1]: 67% | Activity [2]: 77% | Activity [3]: 57% | Activity [4]: 84% | Activity [5]: 81% | Activity [6]: 58% | Activity [7]: 84% | Activity [8]: 96% | Activity [9]: 73% | Activity [10]: 96% | inhibition [11]: Active | inhibition (MEF): Active | inhibition (U2OS): Active
